The source of these data is ChEMBL document CHEMBL1132481 (J Med Chem, 1999).

Some results are limits rather than exact numbers.

In assay [1] the target is Sodium-dependent serotonin transporter (Rattus norvegicus, UniProt P31652). Briefly: Selectivity for the Serotonin transporter using [3H]paroxetine binding assay. The method, boiled down:
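Serotonin transporter binding used 1.5 mg hindbrain from male Sprague–Dawley rats with 0.2 nM [3H]paroxetine. Buffer was 50 mM Tris, 120 mM NaCl, 0.5 mM KCl, pH 7.4. Incubated 90 min at room temperature. Nonspecific binding defined with 1 μM citalopram. Ice-cold washes through PEI-soaked GF/B filters.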

The target of assay [2] is Norepinephrine transporter (Rattus norvegicus, UniProt Q9WTR4). Briefly: Selectivity for the norepinephrine transporter using [3H]nisoxetine binding assay. The method, boiled down: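 Norepinephrine transporter binding used 8 mg frontal cortex from male Sprague–Dawley rats with 0.5 nM [3H]nisoxetine. Incubated 60 min. Nonspecific binding defined with 1 μM desipramine. Ice-cold washes through PEI-soaked GF/B filters.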
Chain of Norepinephrine transporter (Q9WTR4 whole entry): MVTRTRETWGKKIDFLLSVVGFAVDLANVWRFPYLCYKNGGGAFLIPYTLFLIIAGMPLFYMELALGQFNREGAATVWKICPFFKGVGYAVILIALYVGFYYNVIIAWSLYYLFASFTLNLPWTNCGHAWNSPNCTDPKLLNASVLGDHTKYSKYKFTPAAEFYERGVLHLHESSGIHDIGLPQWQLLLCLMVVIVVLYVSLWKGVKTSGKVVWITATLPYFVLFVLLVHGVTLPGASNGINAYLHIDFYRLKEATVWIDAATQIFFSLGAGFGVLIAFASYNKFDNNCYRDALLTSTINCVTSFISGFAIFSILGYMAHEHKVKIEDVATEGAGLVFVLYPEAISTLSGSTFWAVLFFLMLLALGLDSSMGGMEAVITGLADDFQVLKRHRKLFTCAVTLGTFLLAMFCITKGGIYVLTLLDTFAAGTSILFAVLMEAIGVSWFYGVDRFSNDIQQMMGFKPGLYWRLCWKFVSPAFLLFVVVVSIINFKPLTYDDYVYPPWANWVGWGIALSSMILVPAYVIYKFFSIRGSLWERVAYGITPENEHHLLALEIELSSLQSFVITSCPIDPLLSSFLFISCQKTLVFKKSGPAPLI

Assay [3] has as its target T1, Sodium-dependent dopamine transporter (Rattus norvegicus, UniProt P23977). Briefly: Inhibitory potency against dopamine (DA) transporter using [3H]WIN-35428 (WIN-) binding assay.
For assay [4], the target named is T1, Sodium-dependent dopamine transporter. Briefly: Inhibitory potency against [3H]DA uptake […]. The method, boiled down: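 Rat striatal S1 fraction (CO2-anesthetized rats) diluted in Krebs-phosphate buffer (pH 7.4, O2/CO2-equilibrated, with pargyline and ascorbate). Preincubated with drug 10 min at 37 °C, then [3H]DA for 2.0 min. Nonspecific uptake measured at 0 °C. Stopped with chilled buffer and GF/C filtration, then scintillation counting. IC50 from usually five concentrations, each in duplicate.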

For assay [5], the target named is Monoamine transporters; Norepininephrine & dopamine (Rattus norvegicus) (UniProt P23977+Q9WTR4). Kind of assay: Ratio of IC50 of NE (norepinephrine transporter) to IC50 of DA (dopamine transporter). It is filed as protein assay.
The target in assay [6] is Monoamine transporters; serotonin & dopamine (Rattus norvegicus) (UniProt P31652+P23977). Kind of assay: Ratio of IC50 of 5-HT (serotonin transporter) to IC50 of DA (dopamine transporter). In kind it is protein assay.
Chain of Monoamine transporters; serotonin & dopamine (Rattus norvegicus) (P23977 whole entry, looked up): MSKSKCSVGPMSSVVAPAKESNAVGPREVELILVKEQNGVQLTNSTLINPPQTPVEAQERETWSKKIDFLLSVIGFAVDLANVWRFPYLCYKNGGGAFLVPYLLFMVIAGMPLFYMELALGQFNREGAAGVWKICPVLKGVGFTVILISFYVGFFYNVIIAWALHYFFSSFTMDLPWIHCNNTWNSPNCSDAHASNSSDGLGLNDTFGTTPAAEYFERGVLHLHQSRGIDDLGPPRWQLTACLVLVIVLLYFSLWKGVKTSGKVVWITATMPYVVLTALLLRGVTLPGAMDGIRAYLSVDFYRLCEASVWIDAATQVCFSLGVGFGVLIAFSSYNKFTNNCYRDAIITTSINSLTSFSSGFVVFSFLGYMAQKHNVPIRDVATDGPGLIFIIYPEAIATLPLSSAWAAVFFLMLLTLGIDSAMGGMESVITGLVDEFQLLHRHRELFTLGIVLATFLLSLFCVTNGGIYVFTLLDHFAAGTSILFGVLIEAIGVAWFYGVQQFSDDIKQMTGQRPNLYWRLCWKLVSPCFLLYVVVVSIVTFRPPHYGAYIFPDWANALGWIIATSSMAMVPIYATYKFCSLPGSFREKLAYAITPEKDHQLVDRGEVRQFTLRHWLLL
Chain of Monoamine transporters; serotonin & dopamine (Rattus norvegicus) (P31652 whole entry, looked up): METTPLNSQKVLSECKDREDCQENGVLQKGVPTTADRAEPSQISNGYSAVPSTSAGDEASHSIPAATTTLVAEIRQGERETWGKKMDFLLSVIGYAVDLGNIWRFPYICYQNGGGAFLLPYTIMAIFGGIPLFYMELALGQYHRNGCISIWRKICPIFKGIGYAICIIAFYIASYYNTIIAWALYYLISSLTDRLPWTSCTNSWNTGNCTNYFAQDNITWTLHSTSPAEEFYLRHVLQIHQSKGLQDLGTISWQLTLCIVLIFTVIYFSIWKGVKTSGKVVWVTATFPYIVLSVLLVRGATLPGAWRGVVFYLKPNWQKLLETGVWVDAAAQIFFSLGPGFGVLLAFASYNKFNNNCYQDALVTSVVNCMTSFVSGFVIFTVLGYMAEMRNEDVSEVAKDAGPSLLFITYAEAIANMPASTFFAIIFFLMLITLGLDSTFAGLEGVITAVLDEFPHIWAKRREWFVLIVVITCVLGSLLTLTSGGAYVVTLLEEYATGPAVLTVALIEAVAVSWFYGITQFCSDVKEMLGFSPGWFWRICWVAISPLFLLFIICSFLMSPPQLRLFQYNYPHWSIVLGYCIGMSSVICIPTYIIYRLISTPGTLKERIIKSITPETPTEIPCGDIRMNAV

T1 sequence (P23977 whole entry): as the sequence (P23977 whole entry, looked up) above
Chain of Sodium-dependent serotonin transporter (P31652 whole entry): as the sequence (P31652 whole entry, looked up) above

For orientation: IC50 means the concentration that inhibits the measured activity by half. Read a high IC50 as lower potency. In the case of `CN(C)CC1C2CCC(CC2)C1c1ccc(Cl)c(Cl)c1` (stereo not drawn), the IC50 in assay [1] was 0.261 µM; in assay [2], 0.096 µM.
In the case of `CN(C)C1C2CCC(CC2=O)C1c1ccccc1` (stereo in doubt; 6) [listing 1 of 2 here], the 50% inhibitory concentration (IC50) in assay [1] came out at 31.4 µM; in assay [3] it was 4.01 µM; in assay [2] it was 4.12 µM; in assay [4] it was 9.14 µM.
For the compound `CN(C)C1C2CCC(CC2=O)C1c1ccccc1` (stereo in doubt; 6) [listing 2 of 2 here], the results for the Ratio in assay [5] and in assay [6] were 1 and 7.8, respectively.
For the compound `CN(C)C1C2CCC(CC2O)C1c1ccccc1` (stereo in doubt; 7) [listing 1 of 2 here], the IC50 stood at 8.38 µM in assay [1], 1.77 µM in assay [3], 1.51 µM in assay [2] and 4.45 µM in assay [4].
`CN(C)C1C2CCC(CC2O)C1c1ccccc1` (stereo in doubt; 7) [listing 2 of 2 here]: the Ratio in assay [5] is 0.85; in assay [6] it was 4.7.
`CN(C)C1C2CCC(CC2O)C1c1ccccc1` (stereo in doubt; 8) [listing 1 of 2 here]: the half-inhibitory concentration (IC50) worked out at 21.8 µM in assay [1], 2.04 µM in assay [3], 7.23 µM in assay [2] and 2.81 µM in assay [4].
Consider `CN(C)C1C2CCC(CC2O)C1c1ccccc1` (stereo in doubt; 8) [listing 2 of 2 here], for which the Ratio in assay [5] amounted to 3.5; in assay [6] it was 11.
Take `CC(=O)OC1CC2CCC1C(N(C)C)C2c1ccccc1` (stereo in doubt; 9) [listing 1 of 2 here]: the IC50 came out at 2.45 µM in assay [1], 5.33 µM in assay [3], 0.535 µM in assay [2] and 4.93 µM in assay [4].
As for `CC(=O)OC1CC2CCC1C(N(C)C)C2c1ccccc1` (stereo in doubt; 9) [listing 2 of 2 here], the values for the Ratio in assay [5] and in assay [6] were 0.1 and 0.46, respectively.
For `CC(=O)OC1CC2CCC1C(N(C)C)C2c1ccccc1` (stereo in doubt; 10) [listing 1 of 2 here], the IC50 in assay [1] is 176 µM; in assay [3], 12.2 µM; in assay [2], 55.4 µM; in assay [4] it was 25.8 µM.
In the case of `CC(=O)OC1CC2CCC1C(N(C)C)C2c1ccccc1` (stereo in doubt; 10) [listing 2 of 2 here], the Ratio in assay [5] was 4.5; in assay [6], 14.
With `CN(C)C1C2CCC(CC2OC(=O)c2ccccc2)C1c1ccccc1` (stereo in doubt; 11) [listing 1 of 2 here], the IC50 in assay [1] was determined as 0.053 µM; in assay [3] it was 0.358 µM; in assay [2] it was 0.225 µM; in assay [4], 0.372 µM.
On to `CN(C)C1C2CCC(CC2OC(=O)c2ccccc2)C1c1ccccc1` (stereo in doubt; 11) [listing 2 of 2 here], for which the Ratio in assay [5] is 0.65; in assay [6], 0.15.
With `CN(C)C1C2CCC(CC2OC(=O)c2ccccc2)C1c1ccccc1` (stereo in doubt; 12) [listing 1 of 2 here], the concentration for half-maximal inhibition (IC50) in assay [1] was 11.1 µM; in assay [3], 0.27 µM; in assay [2], 1.47 µM; in assay [4] it was 0.687 µM.
Turning to `CN(C)C1C2CCC(CC2OC(=O)c2ccccc2)C1c1ccccc1` (stereo in doubt; 12) [listing 2 of 2 here], the Ratio stood at 5.4 in assay [5] and 41 in assay [6].
As to `CN(C)C1C2CCC(CC2=O)C1c1ccccc1` (stereo in doubt; 13) [listing 1 of 2 here], the IC50 in assay [1] turned out to be 61.2 µM; in assay [3] it was 10.3 µM; in assay [2] it was 10.6 µM; in assay [4] it was 24.7 µM.
As to `CN(C)C1C2CCC(CC2=O)C1c1ccccc1` (stereo in doubt; 13) [listing 2 of 2 here], the Ratio in assay [5] turned out to be 1; in assay [6], 5.9.
With `CN(C)C1C2CCC(CC2O)C1c1ccccc1` (stereo in doubt; 14) [listing 1 of 2 here], the IC50 in assay [1] was determined as 12.3 µM; in assay [3] it was 7.04 µM; in assay [2] it was 7.73 µM; in assay [4], 10.9 µM.
Regarding `CN(C)C1C2CCC(CC2O)C1c1ccccc1` (stereo in doubt; 14) [listing 2 of 2 here], the Ratio in assay [5] stood at 1.1; in assay [6] it was 1.7.
Regarding `CN(C)C1C2CCC(CC2O)C1c1ccccc1` (stereo in doubt; 15) [listing 1 of 2 here], the half-inhibitory concentration (IC50) in assay [1] is > 100 µM; in assay [3] it was 9.92 µM; in assay [2] it was 34.4 µM; in assay [4], 23 µM.
Take `CN(C)C1C2CCC(CC2O)C1c1ccccc1` (stereo in doubt; 15) [listing 2 of 2 here]: the Ratio is 3.5 in assay [5] and > 10 in assay [6].
On to `CC(=O)OC1CC2CCC1C(N(C)C)C2c1ccccc1` (stereo in doubt; 16) [listing 1 of 2 here], for which the IC50 is 4.77 µM in assay [1], 13.6 µM in assay [3], 10.4 µM in assay [2] and 16.3 µM in assay [4].
`CC(=O)OC1CC2CCC1C(N(C)C)C2c1ccccc1` (stereo in doubt; 16) [listing 2 of 2 here]: the values for the Ratio in assay [5] and in assay [6] were 0.76 and 0.35, respectively.
Take `CC(=O)OC1CC2CCC1C(N(C)C)C2c1ccccc1` (stereo in doubt; 17) [listing 1 of 2 here]: the IC50 in assay [1] is 22.8 µM; in assay [3], 45.6 µM; in assay [2], 46.8 µM; in assay [4], 75 µM.
Turning to `CC(=O)OC1CC2CCC1C(N(C)C)C2c1ccccc1` (stereo in doubt; 17) [listing 2 of 2 here], the values for the Ratio in assay [5] and in assay [6] were 1 and 0.5, respectively.
Regarding `CN(C)C1C2CCC(CC2OC(=O)c2ccccc2)C1c1ccccc1` (stereo in doubt; 18) [listing 1 of 2 here], the IC50 came out at 0.76 µM in assay [1], 2.2 µM in assay [3], 7.38 µM in assay [2] and 4.84 µM in assay [4].
Consider `CN(C)C1C2CCC(CC2OC(=O)c2ccccc2)C1c1ccccc1` (stereo in doubt; 18) [listing 2 of 2 here], for which the Ratio was determined as 3.4 in assay [5] and 0.35 in assay [6].
Regarding `CN(C)C1C2CCC(CC2OC(=O)c2ccccc2)C1c1ccccc1` (stereo in doubt; 19) [listing 1 of 2 here], the half-maximal inhibitory concentration (IC50) is 1.88 µM in assay [1], 2.27 µM in assay [3], 4.19 µM in assay [2] and 8.24 µM in assay [4].
As to `CN(C)C1C2CCC(CC2OC(=O)c2ccccc2)C1c1ccccc1` (stereo in doubt; 19) [listing 2 of 2 here], the Ratio is 1.8 in assay [5] and 0.83 in assay [6].
Take `COC(=O)[C@H](c1ccccc1)[C@H]1CCCCN1` [DEXMETHYLPHENIDATE]: the half-maximal inhibitory concentration (IC50) is 224 µM in assay [1] and 0.989 µM in assay [2].
